43 compounds from ChEMBL document CHEMBL3091446, “Development of fluorinated CB(2) receptor agonists for PET studies” (Bioorg Med Chem, 2013) can be followed below.

Each structure is given as a SMILES string.

T2 sequence (P34972 whole entry): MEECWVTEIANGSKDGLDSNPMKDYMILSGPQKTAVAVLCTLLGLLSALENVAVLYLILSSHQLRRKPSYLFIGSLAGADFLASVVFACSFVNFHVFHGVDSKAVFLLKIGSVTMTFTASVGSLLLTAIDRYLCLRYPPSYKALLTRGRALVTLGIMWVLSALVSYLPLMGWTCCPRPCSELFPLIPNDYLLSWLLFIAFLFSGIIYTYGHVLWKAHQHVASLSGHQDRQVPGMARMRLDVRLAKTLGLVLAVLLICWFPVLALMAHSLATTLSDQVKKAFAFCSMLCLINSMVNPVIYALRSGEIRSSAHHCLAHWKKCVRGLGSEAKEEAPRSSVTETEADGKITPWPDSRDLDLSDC

In the first data set the target is T1, Cannabinoid receptor 1 (Homo sapiens, UniProt P21554). Briefly: Binding affinity to human cannabinoid CB1 receptor.
T1 sequence (P21554 whole entry): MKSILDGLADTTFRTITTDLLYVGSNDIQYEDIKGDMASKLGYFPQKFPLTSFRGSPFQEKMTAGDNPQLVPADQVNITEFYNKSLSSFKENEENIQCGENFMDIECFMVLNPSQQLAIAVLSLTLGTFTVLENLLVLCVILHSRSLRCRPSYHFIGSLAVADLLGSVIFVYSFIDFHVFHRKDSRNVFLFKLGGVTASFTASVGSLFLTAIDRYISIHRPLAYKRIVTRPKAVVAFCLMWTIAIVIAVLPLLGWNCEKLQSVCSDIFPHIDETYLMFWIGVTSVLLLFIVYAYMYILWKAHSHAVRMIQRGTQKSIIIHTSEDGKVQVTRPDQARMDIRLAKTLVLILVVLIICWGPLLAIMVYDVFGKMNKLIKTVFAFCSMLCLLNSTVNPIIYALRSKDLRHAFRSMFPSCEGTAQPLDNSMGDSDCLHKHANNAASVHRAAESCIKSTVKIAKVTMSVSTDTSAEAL
Details: not given
One may read the Ki as the dissociation constant of the complex between target and ligand, obtained from inhibition or displacement. The compound `CCCCOc1c(OC)ccc2cc(C(=O)NCc3ccc([18F])cc3)c(=O)[nH]c12` came in with a Ki of over 10 µM.
Same read-out and setting: as for `CCCCOc1c(OCC[18F])ccc2cc(C(=O)NC3CCCCC3)c(=O)[nH]c12`, the figure is over 1 µM.
`COc1ccc(S(=O)(=O)c2ccc([C@H](C)NS(C)(=O)=O)cc2)c(S(=O)(=O)c2ccc(O[11CH3])cc2)c1` came in with an inhibition constant (Ki) of 0.079 µM.
Consider `CCCCOc1c(O[11CH3])ccc2cc(C(=O)NC3CCCCC3)c(=O)[nH]c12`, for which the Ki was over 1 µM.
For the compound `Cc1c(CCN2CCOCC2)c2cc(O[11CH3])ccc2n1C(=O)c1cccc(Cl)c1Cl`, the inhibitory constant (Ki) turned out to be 6 µM.
On the same count and under the same terms, as for `Cc1s/c(=N\C(=O)C2C(C)(C)C2(C)C)n(CCO[11CH3])c1C`, the figure is 0.27 µM.

In the next data set the target is T1, Cannabinoid receptor 1. Briefly: Displacement of [3H]CP-55,940 from human recombinant cannabinoid CB1 receptor expressed in CHO cells. The data set is classed as cell-based.
Details: not given
As to `CCn1c2ccccc2c2cc(NC(=O)CCc3nc(-c4ccc(F)cc4C#N)no3)ccc21`, the Ki was over 10 µM.
Usually IC50 stands for the concentration that inhibits the measured activity by half. For the compound `N#Cc1cc(F)ccc1-c1noc(CCC(=O)Nc2ccc3c(c2)c2ccccc2n3CCF)n1`, the half-inhibitory concentration (IC50) was over 1 µM.
Consider `O=C(CCc1nc(-c2ccc(F)cc2Br)no1)Nc1ccc2c(c1)c1ccccc1n2CCF`, for which the 50% inhibitory concentration (IC50) is over 1 µM.
Take `O=C(CCc1nc(-c2ccc(F)cc2Br)no1)Nc1ccc2c(c1)c1ccccc1n2CCCCO`: the IC50 is over 1 µM.
Consider `O=C(CCc1nc(-c2ccc(F)cc2)no1)Nc1ccc2c(c1)c1ccccc1n2CCF`, for which the concentration for half-maximal inhibition (IC50) is over 1 µM.
Consider `O=C(CCc1nc(-c2ccc(F)cc2Br)no1)Nc1ccc2c(c1)c1ccccc1n2CCCO`, for which the concentration for half-maximal inhibition (IC50) was over 1 µM.

Tested on in another data set: not listed separately
Put plainly: Lipophilicity, log P of the compound. It is filed as physicochemical. The following applies: octanol/water.
What is called logP is a log measure of how a compound divides between an organic and an aqueous phase. The low end stands for lower lipophilicity, the high end for higher lipophilicity. `COc1ccc(S(=O)(=O)c2ccc([C@H](C)NS(C)(=O)=O)cc2)c(S(=O)(=O)c2ccc(O[11CH3])cc2)c1` displayed a log partition coefficient (logP) of 2.15.

A further data set addresses T2, Cannabinoid receptor 2 (Homo sapiens, UniProt P34972). Briefly: Displacement of [3H]CP-55,940 from human recombinant cannabinoid CB2 receptor expressed in CHO cells at 1 uM. The data set is classed as cell-based.
Details: not given
As usually defined, the inhibition is the share of the control response that was lost under treatment. As to `O=C(CCCc1nc(-c2ccc(F)cc2)no1)Nc1ccc2c(c1)c1ccccc1n2CCO`, the inhibition turned out to be 12%.
On the same count and under the same terms, then `Cc1ccc(-c2noc(CCC(=O)Nc3ccc4c(c3)c3ccccc3n4CCO)n2)cc1`, with 10%; and `O=C(CCCc1nc(-c2ccc(Cl)cc2)no1)Nc1ccc2c(c1)c1ccccc1n2CCCO`, with 10%; and `Cc1ccc(-c2noc(CCC(=O)Nc3ccc4c(c3)c3ccccc3n4CCCO)n2)cc1`, with 28%.
Turning to `Cc1ccc(-c2noc(CCCC(=O)Nc3ccc4c(c3)c3ccccc3n4CCF)n2)cc1`, the inhibition was 0%.
Still for that read-out and setting: then `O=C(CCc1nc(-c2ccc(Cl)cc2)no1)Nc1ccc2c(c1)c1ccccc1n2CCCF`, with 43%.
Turning to `O=C(CCCc1nc(-c2ccc(F)cc2)no1)Nc1ccc2c(c1)c1ccccc1n2CCF`, the inhibition was 25%.
Consider `Cc1ccc(-c2noc(CCC(=O)Nc3ccc4c(c3)c3ccccc3n4CCCF)n2)cc1`, for which the inhibition was found to be 13%.
Consider `O=C(CCCc1nc(-c2ccc(F)cc2)no1)Nc1ccc2c(c1)c1ccccc1n2CCCO`, for which the inhibition is 19%.
Take `O=C(CCCc1nc(-c2ccc(F)cc2Br)no1)Nc1ccc2c(c1)c1ccccc1n2CCCO`: the inhibition came out at 9%.
With `O=C(CCc1nc(-c2ccc(F)cc2)no1)Nc1ccc2c(c1)c1ccccc1n2CCCF`, the inhibition stood at 10%.
On the same count and under the same terms, then `O=C(CCCc1nc(-c2ccc(Cl)cc2)no1)Nc1ccc2c(c1)c1ccccc1n2CCF`, with 23%; and `Cc1ccc(-c2noc(CCCC(=O)Nc3ccc4c(c3)c3ccccc3n4CCCF)n2)cc1`, with 0%; and `Cc1ccc(-c2noc(CCCC(=O)Nc3ccc4c(c3)c3ccccc3n4CCO)n2)cc1`, with 4%.
Still for that read-out and setting: as for `O=C(CCc1nc(-c2ccc(F)cc2Br)no1)Nc1ccc2c(c1)c1ccccc1n2CCCCF`, the figure is 35%; as for `O=C(CCCc1nc(-c2ccc(F)cc2Br)no1)Nc1ccc2c(c1)c1ccccc1n2CCCF`, 25%; as for `O=C(CCc1nc(-c2ccc(Br)cc2F)no1)Nc1ccc2c(c1)c1ccccc1n2CCO`, 35%.
`O=C(CCCc1nc(-c2ccc(F)cc2)no1)Nc1ccc2c(c1)c1ccccc1n2CCCF`: the inhibition is 0%.
As for `O=C(CCCc1nc(-c2ccc(F)cc2Br)no1)Nc1ccc2c(c1)c1ccccc1n2CCO`, the inhibition is 0%.
Same read-out and setting: then `Cc1ccc(-c2noc(CCCC(=O)Nc3ccc4c(c3)c3ccccc3n4CCCO)n2)cc1`, with 13%.

A further data set addresses T2, Cannabinoid receptor 2. Briefly: Binding affinity to human cannabinoid CB2 receptor.
Details: not given
The method in brief:
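Membranes from sonicated CHO cells stably expressing human CB2 (about 100,000 cells/well). Incubated 120 min at 37 °C with 1 nM [3H]CP-55,940, test compound at 10^-10 to 10^-5 M, in TRIS pH 7.4 with 12 mM MgCl2 and 2% BSA. Nonspecific binding defined by 10 µM CP-55,940. Filtration and scintillation counting; duplicates. IC50 by nonlinear regression, converted to Ki by Cheng-Prusoff (Kd 11.8 nM).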
`CCCCOc1c(OC)ccc2cc(C(=O)NCc3ccc([18F])cc3)c(=O)[nH]c12` had an inhibitory constant (Ki) of 0.0028 µM.
`COc1ccc(S(=O)(=O)c2ccc([C@H](C)NS(C)(=O)=O)cc2)c(S(=O)(=O)c2ccc(O[11CH3])cc2)c1`: the affinity, expressed as Ki, was 0.0045 µM.
Take `Cc1c(CCN2CCOCC2)c2cc(O[11CH3])ccc2n1C(=O)c1cccc(Cl)c1Cl`: the affinity corresponds to a Ki of 0.035 µM.
As to `Cc1s/c(=N\C(=O)C2C(C)(C)C2(C)C)n(CCO[11CH3])c1C`, the affinity corresponds to a Ki of 0.00064 µM.

The species entered for a further data set is Homo sapiens. Put plainly: Selectivity ratio of Ki for human recombinant cannabinoid CB1 receptor to Ki for human recombinant cannabinoid CB2 receptor.
Details: not given
For `O=C(CCc1nc(-c2ccc(F)cc2Br)no1)Nc1ccc2c(c1)c1ccccc1n2CCF`, the Ratio Ki is over 200.

Tested on in the next data set: not listed separately
Briefly: Metabolic stability in mouse plasma assessed as compound remaining after 10 mins. The following applies: read-out: Stability. The data set is classed as ADME, cell-free.
With `CCCCOc1c(OCC[18F])ccc2cc(C(=O)NC3CCCCC3)c(=O)[nH]c12`, the remaining at 10 min came out at 41%.
On to `CCCCOc1c(O[11CH3])ccc2cc(C(=O)NC3CCCCC3)c(=O)[nH]c12`, for which the remaining at 10 min stood at 24%.

The target in the next data set is T2, Cannabinoid receptor 2. Briefly: Displacement of [3H]CP-55,940 from human recombinant cannabinoid CB2 receptor expressed in CHO cells. It is filed as cell-based.
Details: not given
Turning to `CCn1c2ccccc2c2cc(NC(=O)CCc3nc(-c4ccc(F)cc4C#N)no3)ccc21`, the inhibition constant (Ki) was 0.00698 µM.
On to `O=C(CCc1nc(-c2ccc(F)cc2)no1)Nc1ccc2c(c1)c1ccccc1n2CCCO`, for which the inhibition constant Ki is 0.195 µM.
On the same count and under the same terms, as for `N#Cc1cc(F)ccc1-c1noc(CCC(=O)Nc2ccc3c(c2)c2ccccc2n3CCF)n1`, the figure is 0.858 µM.
For the compound `O=C(CCc1nc(-c2ccc(F)cc2Br)no1)Nc1ccc2c(c1)c1ccccc1n2CCO`, the inhibition constant Ki was found to be 0.367 µM.
On the same count and under the same terms, as for `O=C(CCc1nc(-c2ccc(F)cc2)no1)Nc1ccc2c(c1)c1ccccc1n2CCO`, the figure is 1.1 µM.
As to `O=C(CCCc1nc(-c2ccc(F)cc2Br)no1)Nc1ccc2c(c1)c1ccccc1n2CCF`, the inhibitory constant (Ki) worked out at 0.559 µM.
On to `O=C(CCCc1nc(-c2ccc(Cl)cc2)no1)Nc1ccc2c(c1)c1ccccc1n2CCO`, for which the inhibitory constant (Ki) came out at 0.584 µM.
Regarding `O=C(CCc1nc(-c2ccc(Cl)cc2)no1)Nc1ccc2c(c1)c1ccccc1n2CCO`, the Ki amounted to 0.99 µM.
The same measure, in the same setting: then `N#Cc1cc(F)ccc1-c1noc(CCC(=O)Nc2ccc3c(c2)c2ccccc2n3CCO)n1`, with 0.486 µM; and `Cc1ccc(-c2noc(CCC(=O)Nc3ccc4c(c3)c3ccccc3n4CCF)n2)cc1`, with 0.377 µM; and `O=C(CCc1nc(-c2ccc(F)cc2Br)no1)Nc1ccc2c(c1)c1ccccc1n2CCF`, with 0.0058 µM.
With `O=C(CCc1nc(-c2ccc(F)cc2Br)no1)Nc1ccc2c(c1)c1ccccc1n2CCCCO`, the Ki was determined as 0.096 µM.
Same read-out and setting: then `O=C(CCc1nc(-c2ccc(F)cc2)no1)Nc1ccc2c(c1)c1ccccc1n2CCF`, with 0.041 µM; and `O=C(CCc1nc(-c2ccc(Br)cc2F)no1)Nc1ccc2c(c1)c1ccccc1n2CCF`, with 0.476 µM; and `O=C(CCc1nc(-c2ccc(F)cc2Br)no1)Nc1ccc2c(c1)c1ccccc1n2CCCO`, with 0.033 µM.
As for `O=C(CCc1nc(-c2ccc(F)cc2Br)no1)Nc1ccc2c(c1)c1ccccc1n2CCCF`, the Ki is 1.8 µM.
On the same count and under the same terms, then `O=C(CCc1nc(-c2ccc(Cl)cc2)no1)Nc1ccc2c(c1)c1ccccc1n2CCF`, with 0.291 µM.
